The source of these data is ChEMBL document CHEMBL2069254, “Synthesis and one-electron reduction characteristics of radiation-activated prodrugs possessing two 5-fluorodeoxyuridine units” (Bioorg Med Chem, 2012).

As a reminder, the IC50 is the point on the concentration scale where inhibition reaches its midpoint. A high value points to lower potency.

Data set [1] is described as follows: Radiation stability assessed as compound decomposition at 100 uM after exposing to 6.0 Gy/min X-ray irradiation aqueous solution containing 2-methyl-2-propanol under hypoxic conditions by HPLC. To be noted: buffer. It counts as physicochemical.
Data set [2] is described as follows: Radiation stability assessed as 5-fluorodeoxyuridine formation at 100 uM after exposing to 6.0 Gy/min X-ray irradiation aqueous solution containing 2-methyl-2-propanol under hypoxic conditions by HPLC. It counts as physicochemical. To be noted: buffer.
Data set [3] is described as follows: Radiation stability assessed as compound decomposition at 100 uM after exposing to 6.0 Gy/min X-ray irradiation aqueous solution containing 2-methyl-2-propanol under aerobic conditions by HPLC. The following applies: buffer. Format: physicochemical.
A short description of data set [4]: Radiation stability assessed as 5-fluorodeoxyuridine formation at 100 uM after exposing to 6.0 Gy/min X-ray irradiation aqueous solution containing 2-methyl-2-propanol under aerobic conditions by HPLC. Format: physicochemical. To be noted: buffer.
The subject of data set [5] is A549. In words: Cytotoxicity against human A549 cells after 72 hrs by microplate reader method. To be noted: A549, 72 h. It counts as functional, cell-based. The method in brief: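 A549 cells grown in DMEM with 10% FBS and 1% streptomycin/penicillin, seeded at 1500 cells/well, cultured 24 h at 37 °C in 5% CO2/95% air. Exposed to a concentration series under aerobic conditions for 72 h. Viability read by WST-8 (CCK-8) after 30 min at 37 °C; IC50 estimated from viability curves.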

Data set [6] relates to A549. In words: Cytotoxicity against human A549 cells incubated with 125 uM compound for 12 hrs followed by pre-irradiated 30 to 6 Gy/min X-ray irradiation measured after 72 hrs under hypoxic conditions by microplate reader method. It counts as functional, cell-based. The essentials: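 A549 cells seeded at 1500 cells/well and held 6 h at 37 °C under hypoxia (<0.3% O2). Compound added, then 12 h hypoxic incubation at 37 °C. Plates kept hypoxic and X-irradiated at 6 Gy, then incubated 72 h aerobically. Viability read by WST-8 (CCK-8). Mean ± S.D., n = 9.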

The subject of data set [7] is A549. Kind of data set: Cytotoxicity against human A549 cells exposed to 1 uM compound pre-irradiated 30 to 120 Gy/min X-ray irradiation measured after 72 hrs under aerobic conditions by microplate reader method. Format: functional, cell-based. The essentials: (§1)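 Compound dissolved in DMEM and X-irradiated (6.0 Gy/min) in a sealed glass ampoule at ambient temperature, under hypoxic or aerobic conditions. A549 cells were seeded at 1500 cells/well and grown 24 h at 37 °C aerobically, then incubated with the irradiated solution aerobically for 72 h. Viability read by WST-8 (CCK-8). Mean ± S.D., n = 6.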

Data set [8] deals with A549. Kind of data set: Cytotoxicity against human A549 cells exposed to 1 uM compound pre-irradiated 30 to 120 Gy/min X-ray irradiation measured after 72 hrs under hypoxic conditions by microplate reader method. It counts as functional, cell-based. The essentials: as §1

SMILES strings stand for the structures. Active and inactive are the calls of the source. The calls are words filed in the database; no cut-off is given here.

Regarding `O=c1c(F)cn([C@H]2C[C@H](O)[C@@H](CO)O2)c(=O)n1CCCn1c(=O)c(F)cn([C@H]2C[C@H](O)[C@@H](CO)O2)c1=O`, the Drug degradation worked out at 148.8 nmol/J in data set [1] and 140.3 nmol/J in data set [3]. For the same compound, the Drug metabolism in data set [2] is reported as less than 1 nmol/J; in data set [4] it was 1.4 nmol/J.

`CC(C(=O)C(C)n1c(=O)c(F)cn([C@H]2C[C@H](O)[C@@H](CO)O2)c1=O)n1c(=O)c(F)cn([C@H]2C[C@H](O)[C@@H](CO)O2)c1=O` (stereo not given in full): the Drug degradation in data set [1] came to 291 nmol/J; in data set [3], 177.2 nmol/J. Also, the Drug metabolism was determined as 115.3 nmol/J in data set [2] and 26.2 nmol/J in data set [4]. Further, the IC50 in data set [5] is 1040 nM.

As to `CC(=O)Cn1c(=O)c(F)cn([C@H]2C[C@H](O)[C@@H](CO)O2)c1=O`, the Drug degradation in data set [1] came to 312.5 nmol/J. Also, in data set [2], the Drug metabolism is listed as 50.9 nmol/J.

In turn, `O=c1[nH]c(=O)n([C@H]2C[C@H](O)[C@@H](CO)O2)cc1F` [FLOXURIDINE] showed a concentration for half-maximal inhibition (IC50) in data set [5] of 12.4 nM.

Turning to `O=C(Cn1c(=O)c(F)cn([C@H]2C[C@H](O)[C@@H](CO)O2)c1=O)Cn1c(=O)c(F)cn([C@H]2C[C@H](O)[C@@H](CO)O2)c1=O`, the outcome in data set [6] and in data set [7] was inactive. Besides, the Drug degradation in data set [1] turned out to be 319.1 nmol/J; in data set [3], 173.6 nmol/J. The Drug metabolism was determined as 125.9 nmol/J in data set [2] and 14.5 nmol/J in data set [4]. The compound further displayed an IC50 in data set [5] of 4660 nM. In addition, in data set [8], the result was Active.
